The values that follow come from ChEMBL document CHEMBL1275547, “KHM-1, a novel plasmid-mediated metallo-beta-lactamase from a Citrobacter freundii clinical isolate” (2008).

Structures are written as SMILES. Values after ≈ are worked out from the molar mass of the structure shown.

What all share (format): functional
The test system of assay [1] is Escherichia coli. Kind of assay: Antibacterial activity against Escherichia coli K-12 W1895 transconjugant harboring pCF243 by microdilution method in presence of clavulanic acid. A digest of the protocol: (§1)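 Broth microdilution MICs of β-lactams. Clavulanic acid was tested combined with ticarcillin at a fixed 15:1 ticarcillin:clavulanic acid ratio.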
In general terms: In broth dilution the organism is exposed to a series of concentrations in liquid medium.

In assay [2] the test system is Escherichia coli. Kind of assay: Antibacterial activity against Escherichia coli K-12 W1895 transconjugant harboring pCF243 by microdilution method.
In assay [3] the test system is Escherichia coli. Kind of assay: Antibacterial activity against Escherichia coli JM109 by microdilution method. A digest of the protocol:
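Microdilution β-lactam susceptibility in E. coli JM109, the host strain for recombinant plasmids such as the pHSG396-based blaKHM-1 clone.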

For assay [4], the system named is Escherichia coli. Kind of assay: Antibacterial activity against Escherichia coli JM109 harboring recombinant pKHM-1 by microdilution method in presence of clavulanic acid. A digest of the protocol: as §1
The test system of assay [5] is Escherichia coli. Kind of assay: Antibacterial activity against Escherichia coli K-12 W1895 by microdilution method in presence of clavulanic acid. A digest of the protocol: as §1
The subject of assay [6] is Escherichia coli. Kind of assay: Antibacterial activity against Escherichia coli K-12 W1895 by microdilution method. Put shortly: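 Microdilution β-lactam MICs in E. coli K-12 W1895, the conjugation recipient. Transconjugants carrying the natural blaKHM-1 plasmid were selected on Penassay agar with rifampin (200 μg/ml) and moxalactam (16 μg/ml).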
Assay [7] has as its system Citrobacter freundii. Kind of assay: Antibacterial activity against Citrobacter freundii KHM243 clinical isolate by microdilution method in presence of clavulanic acid. A digest of the protocol: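 Broth microdilution MICs of β-lactams against the C. freundii KHM243 urinary isolate. Clavulanic acid was combined with ticarcillin at a fixed 15:1 ticarcillin-to-clavulanate ratio.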

The subject of assay [8] is Escherichia coli. Kind of assay: Antibacterial activity against Escherichia coli JM109 by microdilution method in presence of clavulanic acid. A digest of the protocol:
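Broth microdilution susceptibility of E. coli JM109, the host strain for pHSG396-based recombinant plasmids. Ticarcillin was tested with clavulanic acid at a fixed ticarcillin:clavulanic acid ratio of 15:1.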

In assay [9] the test system is Citrobacter freundii. Kind of assay: Antibacterial activity against Citrobacter freundii KHM243 clinical isolate by microdilution method.
For assay [10], the system named is Escherichia coli. Kind of assay: Antibacterial activity against Escherichia coli JM109 harboring recombinant pKHM-1 by microdilution method.

Turning to `CC1(C)S[C@@H]2[C@H](NC(=O)[C@H](C(=O)O)c3ccsc3)C(=O)N2[C@H]1C(=O)O` [TICARCILLIN], the MIC (usually the least concentration at which growth counts as inhibited) in the assay with Escherichia coli [1] was > 512 µg/mL; against Escherichia coli [2], > 512 µg/mL; against Escherichia coli [3] it was 2 µg/mL (≈ 5.2 µM); with Escherichia coli [4], 512 µg/mL; in the assay with Escherichia coli [5], 4 µg/mL; with Escherichia coli [6], 2 µg/mL (≈ 5.2 µM). The MIC is 512 µg/mL in the assay with Citrobacter freundii [7], 2 µg/mL with Escherichia coli [8], > 512 µg/mL against Citrobacter freundii [9] and 512 µg/mL with Escherichia coli [10].
